# Experimental data from ChEMBL document CHEMBL1121953, “Carbon-7 substituted actinomycin D analogues as improved antitumor agents: synthesis and DNA-binding and biological properties” (J Med Chem, 1982).
# *1 amine or outer side, *2 acyl side, *3 side chain or, on linkers, in order; H or OH if unused. Where a SMILES comes first, the peptide text is derived from it. Bridges are numbered along the chain shown (N, C = ends). Roman numbers before positions name the chains, in order. [ ]: non-standard residue; d: D form. Actinocin(9to1) = Cc1c2oc3c(C)ccc(C(=O)[*:1])c3nc-2c(C(=O)[*:2])c(N)c1=O; NMeV = CN[C@H](C(=O)O)C(C)C; Sar = CNCC(=O)O
# Tests used:
# [1] = tested on: P388; test: Antitumor activity against P-388 lymphocytic leukemia in CDF1 hybrid male mice measured as percent increase in lifespan(0.6 mg/kg),ip; type: functional, Mus musculus
# How it was run: (§1)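 Male CDF1 mice (18-23 g) were inoculated ip with 10⁶ P-388 cells on day 0. Drug was given ip in 10% dimethyl sulfoxide-saline on days 1, 5 and 9. Test solutions were kept at 0-4 °C, protected from light, and checked periodically for stability and homogeneity by TLC and HPLC. Read-out was survival, median survival time, increase in life span and tumor-free cures per 7 animals.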
# [2] = tested on: P388; test: Minimum effective dose was determined compared to 7-(2,3-Epoxypropoxy)-actinomycin D against P-388 leukemia in mice(4 days); type: functional, Mus musculus
# How it was run: (§2)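 MED was the dose (mg/kg) giving a 40% increase in life span over control in mice bearing ip P-388 leukemia. Drug was given ip in 10% dimethyl sulfoxide-saline on a q4d 1, 5, 9 (three injections) or qd 1-4 (four injections) schedule.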
# [3] = tested on: P388; test: Antitumor activity against P-388 lymphocytic leukemia in CDF1 hybrid male mice measured as median survival time ( 0.3 mg/kg),ip; type: functional, Mus musculus; how it was run: as §1
# [4] = tested on: P388; test: Maximum tolerated dose was determined compared to 7-(2,3-Epoxypropoxy)-actinomycin D against P-388 leukemia in mice(3 days); type: functional, Mus musculus
# How it was run: (§3)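 Tumor-free male CDF1 mice (18-23 g) received a broad dose range ip in 10% dimethyl sulfoxide-saline, either on days 1, 5, 9 (three injections) or on 4 successive days (qd 1-4). Deaths were recorded over 21 days. MTD was the dose lethal to 10% (LD10), taken from a plot of log dose vs percent mortality. Average of two experiments.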
# [5] = tested on: P388; test: Number of mice with P-388 lymphocytic leukemia cured( 0.15 mg/kg),ip.; 0/7; type: functional, Mus musculus; how it was run: as §1
# [6] = tested on: P388; test: Antitumor activity against P-388 lymphocytic leukemia in CDF1 hybrid male mice measured as median survival time ( 0.15 mg/kg),ip; type: functional, Mus musculus; how it was run: as §1
# [7] = tested on: P388; test: Number of mice with P-388 lymphocytic leukemia cured( 0.6 mg/kg),ip; 1/7; type: functional, Mus musculus; how it was run: as §1
# [8] = tested on: P388; test: Maximum tolerated dose was determined compared to 7-(2,3-Epoxypropoxy)-actinomycin D against P-388 leukemia in mice(4 days); type: functional, Mus musculus; how it was run: as §3
# [9] = tested on: P388; test: Antitumor activity against P-388 lymphocytic leukemia in CDF1 hybrid male mice measured as median survival time ( 0.6 mg/kg),ip; type: functional, Mus musculus; how it was run: as §1
# [10] = tested on: P388; test: Antitumor activity against P-388 lymphocytic leukemia in CDF1 hybrid male mice measured as percent increase in lifespan(0.15 mg/kg),ip; type: functional, Mus musculus; how it was run: as §1
# [11] = tested on: P388; test: Number of mice with P-388 lymphocytic leukemia cured( 0.3 mg/kg),ip; 2/7; type: functional, Mus musculus; how it was run: as §1
# [12] = tested on: P388; test: Minimum effective dose was determined compared to 7-(2,3-Epoxypropoxy)-actinomycin D against P-388 leukemia in mice(3 days); type: functional, Mus musculus; set-up: unit: mg/kg; how it was run: as §2
# [13] = tested on: P388; test: Antitumor activity against P-388 lymphocytic leukemia in CDF1 hybrid male mice measured as median survival time ( 1.2 mg/kg),ip; type: functional, Mus musculus; how it was run: as §1
# [14] = tested on: P388; test: Number of mice with P-388 lymphocytic leukemia cured( 1.2 mg/kg),ip; 0/7; type: functional, Mus musculus; how it was run: as §1
# [15] = tested on: P388; test: Antitumor activity against P-388 lymphocytic leukemia in CDF1 hybrid male mice measured as percent increase in lifespan( 1.8 mg/kg),ip; type: functional; details: Mus musculus; how it was run: as §1
# [16] = tested on: P388; test: Antitumor activity against P-388 lymphocytic leukemia in CDF1 hybrid male mice measured as percent increase in lifespan( 1.2 mg/kg),ip; type: functional; details: Mus musculus; how it was run: as §1
# [17] = species on record: Homo sapiens; test: In vitro growth inhibitory activity against human lymphoblastic leukemia cells; type: functional; details: read-out: ID50 (the source's name)
# How it was run: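 CCRF-CEM human lymphoblastic leukemia cells in log-phase growth; compounds dissolved in Me₂SO, final growth medium 1% Me₂SO.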
# [18] = tested on: P388; test: Antitumor activity against P-388 lymphocytic leukemia in CDF1 hybrid male mice measured as median survival time ( 1.8 mg/kg),ip; type: functional, Mus musculus; how it was run: as §1
# [19] = tested on: P388; test: Number of mice with P-388 lymphocytic leukemia cured.( 1.8 mg/kg),ip; 0/7; type: functional, Mus musculus
# [20] = tested on: P388; test: Antitumor activity against P-388 lymphocytic leukemia in CDF1 hybrid male mice measured as percent increase in lifespan(0.3 mg/kg),ip; type: functional, Mus musculus; how it was run: as §1
# [21] = In vitro growth inhibitory activity for effect on melting temperature of DNA was determined
# How it was run: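 DNA thermal denaturation; ΔTm = Tm of DNA-drug complex minus Tm of DNA. Drug 1.4×10⁻⁴ M, DNA (P) 1.4×10⁻³ M in 0.01 M phosphate buffer pH 7.0 with 5×10⁻³ M EDTA and 5% dimethyl sulfoxide.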
# [22] = tested on: P388; test: Antitumor activity against P-388 lymphocytic leukemia in CDF1 hybrid male mice measured as median survival time (0.031 mg/kg),ip; type: functional, Mus musculus; how it was run: as §1
# [23] = tested on: P388; test: Antitumor activity against P-388 lymphocytic leukemia in CDF1 hybrid male mice measured as median survival time (0.062 mg/kg),ip; type: functional, Mus musculus; how it was run: as §1
# [24] = Therapeutic Index measured as the MTD/MED ratio compared to that of compound 3; details: read-out: Therapeutic index
# How it was run: (§4)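 Therapeutic index is MTD/MED, with ip dosing in 10% dimethyl sulfoxide-saline on a qd 1-4 or q4d 1, 5, 9 schedule. MED is the dose giving a 40% increase in life span over control in P-388-bearing mice. MTD is the LD10 in tumor-free male CDF1 mice (18-23 g) over 21 days, read from a log dose vs. percent mortality plot and averaged over 2-3 experiments.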
# [25] = tested on: P388; test: Antitumor activity against P-388 lymphocytic leukemia in CDF1 hybrid male mice measured as median survival time (0.25 mg/kg),ip; type: functional, Mus musculus; how it was run: as §1
# [26] = tested on: P388; test: Number of mice with P-388 lymphocytic leukemia cured( 0.125 mg/kg),ip.; 1/7; type: functional, Mus musculus
# [27] = tested on: P388; test: Antitumor activity against P-388 lymphocytic leukemia in CDF1 hybrid male mice measured as median survival time (0.125 mg/kg),ip; type: functional, Mus musculus; how it was run: as §1
# [28] = tested on: P388; test: Antitumor activity against P-388 lymphocytic leukemia in CDF1 hybrid male mice measured as percent increase in lifespan( 0.125 mg/kg),ip; type: functional; details: Mus musculus; how it was run: as §1
# [29] = tested on: P388; test: Antitumor activity against P-388 lymphocytic leukemia in CDF1 hybrid male mice measured as median survival time ( 0.375 mg/kg),ip; type: functional, Mus musculus; how it was run: as §1
# [30] = Therapeutic Index measured as the MTD/MED ratio compared to that of compound 4; details: read-out: Therapeutic index; how it was run: as §4
# [31] = tested on: P388; test: Antitumor activity against P-388 lymphocytic leukemia in CDF1 hybrid male mice measured as percent increase in lifespan( 0.250 mg/kg),ip; type: functional; details: Mus musculus; how it was run: as §1
# [32] = tested on: P388; test: Antitumor activity against P-388 lymphocytic leukemia in CDF1 hybrid male mice measured as percent increase in lifespan( 0.031 mg/kg),ip; type: functional; details: Mus musculus; how it was run: as §1
# [33] = tested on: P388; test: Number of mice with P-388 lymphocytic leukemia cured( 0.031 mg/kg),ip; 0/7; type: functional, Mus musculus
# [34] = tested on: P388; test: Number of mice with P-388 lymphocytic leukemia cured( 0.250 mg/kg),ip; 0/7; type: functional, Mus musculus; details: dose 0.25 mg/kg
# [35] = tested on: P388; test: Antitumor activity against P-388 lymphocytic leukemia in CDF1 hybrid male mice measured as percent increase in lifespan(0.062 mg/kg),ip; type: functional, Mus musculus; how it was run: as §1
# [36] = tested on: P388; test: Number of mice with P-388 lymphocytic leukemia cured.( 0.062 mg/kg),ip; 0/7; type: functional, Mus musculus
compound,measurement,setting,value
Cc1c2oc3c(C)c(OCC(O)CO)cc(C(=O)N[C@@H]4C(=O)N[C@H](C(C)C)C(=O)N5CCC[C@H]5C(=O)N(C)CC(=O)N(C)[C@@H](C(C)C)C(=O)O[C@@H]4C)c3nc-2c(C(=O)N[C@@H]2C(=O)N[C@H](C(C)C)C(=O)N3CCC[C@H]3C(=O)N(C)CC(=O)N(C)[C@@H](C(C)C)C(=O)O[C@@H]2C)c(N)c1=O (stereo partly specified),ILS,[1],136%
same,MED,[2],0.125
same,MST,[3],20 days
same,MTD,[4],1.8
same,Cure,[5],0
same,MST,[6],16 days
same,Cure,[7],1
same,MTD,[8],1.4
same,MST,[9],25 days
same,ILS,[10],45%
same,Cure,[11],2
same,MED,[12],0.15
same,MST,[13],32 days
same,Cure,[14],0
same,ILS at 1.8 mg/kg,[15],36%
same,ILS at 1.2 mg/kg,[16],191%
same,IC50,[17],0.085 µg/mL
same,MST,[18],15 days
same,Cure,[19],0
same,ILS,[20],82%
"Cc1c2oc3c(C)ccc(C(=O)N[C@@H]4C(=O)N[C@H](C(C)C)C(=O)N5CCC[C@H]5C(=O)N(C)CC(=O)N(C)[C@@H](C(C)C)C(=O)O[C@@H]4C)c3nc-2c(C(=O)N[C@@H]2C(=O)N[C@H](C(C)C)C(=O)N3CCC[C@H]3C(=O)N(C)CC(=O)N(C)[C@@H](C(C)C)C(=O)O[C@@H]2C)c(N)c1=O [DACTINOMYCIN] (I: T[dV]P[Sar][NMeV] / II: T[dV]P[Sar][NMeV]; ester I:1-I:C, II:1-II:C; linker I:N-II:N via Actinocin(9to1))",DNA melting temperature shift (ΔTm),[21],7.1 °C
same,MED,[2],0.05
same,MTD,[4],0.25
same,MST,[22],13 days
same,MTD,[8],0.15
same,MST,[23],16 days
same,selectivity ratio,[24],4
same,MST,[25],17 days
same,Cure,[26],1
same,MST,[27],26 days
same,ILS at 0.125 mg/kg,[28],136%
same,MST,[29],9 days
same,selectivity ratio,[30],3
same,MED,[12],0.0625
same,ILS at 0.25 mg/kg,[31],55%
same,ILS at 0.031 mg/kg,[32],18%
same,Cure,[33],0
same,IC50,[17],0.06 µg/mL
same,Cure,[34],0
same,ILS,[35],45%
same,Cure,[36],0
